The text below walks through data of ChEMBL document CHEMBL1133983, “Antiprotozoal and cytotoxicity evaluation of sulfonamide and urea analogues of quinacrine” (Bioorg Med Chem Lett, 2001).

For orientation: IC50 means the concentration at which inhibition is half-maximal. Low values mean inhibition by little substance, high ones a need for much substance.

Assay [1] has as its system Trypanosoma cruzi. Put plainly: Anti parasitic activity against Trypanosoma cruzi (cultured in murine macrophages). In kind it is functional. The conditions noted are these: read-out: ED50 (the source's name).
For assay [2], the system named is Plasmodium falciparum. The assay is described as follows: Anti parasitic activity for Plasmodium falciparum K1. In kind it is functional. To be noted: read-out: ED50 (the source's name). Summed up: (§1)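 Growth of P. falciparum in human red blood cells was measured by [³H]-hypoxanthine incorporation over 48 h. 3D7 is the chloroquine-sensitive strain and K1 the chloroquine-resistant strain.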

The subject of a further assay is Trypanosoma brucei. The assay is described as follows: Anti parasitic activity against Trypanosoma brucei. In kind it is functional. The conditions noted are these: read-out: ED50 (the source's name).
Assay [3] deals with Plasmodium falciparum. Put plainly: Antiparasitic activity for Plasmodium falciparum 3D7. In kind it is functional. To be noted: read-out: ED50 (the source's name). In a few lines: as §1
A further assay has as its system KB. The assay is described as follows: Toxicity of the quinacrine derivatives was determined against the KB cell line in comparison to podophyllotoxin. In kind it is functional. To be noted: Homo sapiens, read-out: ED50 (the source's name).
The nature of assay [4]: Ratio of Inhibitory activity against glutathione reductase and inhibitory activity against trypanothione reductase was determined.
For a further assay, the system named is Leishmania donovani. Put plainly: Anti parasitic activity against Leishmania donovani (cultured in murine macrophages). In kind it is functional. The conditions noted are these: for EC50: read-out: ED50 (the source's name).
Assay [5] has as its target T1, Glutathione reductase, mitochondrial (Homo sapiens, UniProt P00390).
T1 sequence (P00390 whole entry): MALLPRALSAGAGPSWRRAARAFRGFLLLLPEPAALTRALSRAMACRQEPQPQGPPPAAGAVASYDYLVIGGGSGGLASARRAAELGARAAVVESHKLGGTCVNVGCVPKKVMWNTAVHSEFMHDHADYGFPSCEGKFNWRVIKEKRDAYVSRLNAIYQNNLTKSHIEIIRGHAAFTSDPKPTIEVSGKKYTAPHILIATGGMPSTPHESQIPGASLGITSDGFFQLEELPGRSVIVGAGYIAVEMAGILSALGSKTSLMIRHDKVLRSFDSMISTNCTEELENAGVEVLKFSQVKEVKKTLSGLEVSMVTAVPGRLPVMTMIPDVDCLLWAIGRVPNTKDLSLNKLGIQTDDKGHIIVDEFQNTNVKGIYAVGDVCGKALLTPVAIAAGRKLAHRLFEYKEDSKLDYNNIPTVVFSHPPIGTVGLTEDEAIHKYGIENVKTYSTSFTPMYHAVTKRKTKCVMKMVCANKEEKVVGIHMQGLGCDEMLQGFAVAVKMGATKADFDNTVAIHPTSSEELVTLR
Put plainly: Inhibitory concentration against human Glutathione reductase was determined. Summed up:
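Human glutathione reductase purified from erythrocytes (42.3 mU) was run spectrophotometrically at 25 °C in 40 mM HEPES pH 7.5 with 1 mM EDTA and NADPH. It was preincubated with NADPH for 10 min, inhibitor was added at varying concentrations in DMSO (1% v/v final), and glutathione disulfide was then added.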

A further assay has as its target Trypanothione reductase (Trypanosoma cruzi, UniProt P28593). Put plainly: Inhibitory concentration against trypanothione reductase was determined. In a few lines: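 Recombinant T. cruzi trypanothione reductase (128 mU) was followed spectrophotometrically at 25 °C in 40 mM HEPES pH 7.5 with 1 mM EDTA and NADPH. Enzyme and NADPH were preincubated for 10 min at 25 °C, inhibitor was added at varying concentrations in DMSO (1% v/v final), and the reaction was started with Try[SH]2.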

Assay [6] relates to Trypanosoma cruzi. The assay is described as follows: Anti parasitic activity against Trypanosoma cruzi. In kind it is functional. To be noted: read-out: ED50 (the source's name). Summed up: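 In vitro test against intracellular amastigotes of T. cruzi grown in murine macrophages.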

Values after ≈ are worked out from the molar mass of the structure shown. A value given as a limit tells only on which side of the number the result lay.

Sequence of Trypanothione reductase (P28593 whole entry): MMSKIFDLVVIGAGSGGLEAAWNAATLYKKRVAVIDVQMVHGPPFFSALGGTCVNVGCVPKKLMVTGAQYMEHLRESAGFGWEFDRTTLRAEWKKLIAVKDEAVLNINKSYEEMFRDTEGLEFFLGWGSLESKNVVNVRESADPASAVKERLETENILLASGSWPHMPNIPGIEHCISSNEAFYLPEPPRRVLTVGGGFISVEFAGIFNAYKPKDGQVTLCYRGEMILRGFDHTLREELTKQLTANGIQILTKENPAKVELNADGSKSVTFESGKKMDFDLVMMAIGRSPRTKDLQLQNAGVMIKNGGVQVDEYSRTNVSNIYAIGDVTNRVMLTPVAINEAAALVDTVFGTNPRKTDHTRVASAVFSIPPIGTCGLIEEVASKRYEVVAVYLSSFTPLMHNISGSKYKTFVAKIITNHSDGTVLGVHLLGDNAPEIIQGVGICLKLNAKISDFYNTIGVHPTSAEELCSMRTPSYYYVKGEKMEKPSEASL

Turning to `COc1ccc2nc3cc(Cl)ccc3c(NCCCNC(=O)NCc3ccccc3)c2c1`, the EC50 with Trypanosoma cruzi [1] was 22 mg/L (≈ 49 µM); with Plasmodium falciparum [2], 0.015 mg/L (≈ 0.0334 µM); in the assay with Trypanosoma brucei, 0.083 mg/L (≈ 0.185 µM); with Plasmodium falciparum [3], 0.0005 mg/L (≈ 0.00111 µM); in the assay on KB it was 0.7 mg/L (≈ 1.56 µM); in the assay on Leishmania donovani, 1.9 mg/L (≈ 4.23 µM). The Selectivity in assay [4] was found to be 3.4. Besides, the IC50 is 44.7 µM in assay [5] and 13.1 µM at Trypanothione reductase.

Take `CCN(CC)CCCC(C)Nc1c2ccc(Cl)cc2nc2ccc(OC)cc12` (stereo unspecified) [QUINACRINE]: the Selectivity in assay [4] was more than 7.5. For the same compound, the 50% inhibitory concentration (IC50) in [5] was more than 1000 µM; on Trypanothione reductase, 133 µM.

As to Pentostam, the ED50 with Leishmania donovani is 8.9 mg/L.

On to `CCN(CC)CCCC(C)Nc1ccnc2cc(Cl)ccc12` (stereo unspecified) [CHLOROQUINE], for which the EC50 with Plasmodium falciparum [2] amounted to 0.15 mg/L (≈ 0.469 µM); with Plasmodium falciparum [3], 0.002 mg/L (≈ 0.00625 µM).

`COc1ccc2nc3cc(Cl)ccc3c(NCCNC(=O)NCc3ccccc3)c2c1`: the EC50 in the assay on Trypanosoma cruzi [1] was more than 30 mg/L; with Trypanosoma brucei, 0.42 mg/L (≈ 0.966 µM); with Plasmodium falciparum [3], 0.069 mg/L (≈ 0.159 µM); in the assay with KB, 4.1 mg/L (≈ 9.43 µM); in the assay with Leishmania donovani, 10.7 mg/L (≈ 24.6 µM). In addition, in assay [4], the Selectivity is 1.4. The IC50 was found to be 27.2 µM in assay [5] and 19.3 µM against Trypanothione reductase.

For the compound `COc1ccc2nc3cc(Cl)ccc3c(NCCCCCCNC(=O)NCc3ccccc3)c2c1`, the EC50 in the assay on Trypanosoma cruzi [1] came out at 6.8 mg/L (≈ 13.8 µM); in the assay with Trypanosoma brucei, 0.46 mg/L (≈ 0.937 µM); in the assay on Plasmodium falciparum [3], 0.14 mg/L (≈ 0.285 µM); in the assay on KB, 4.3 mg/L (≈ 8.76 µM); with Leishmania donovani, 5.8 mg/L (≈ 11.8 µM). Further, the Selectivity in assay [4] worked out at 1.5. In addition, the IC50 is 17.1 µM in assay [5] and 11.4 µM against Trypanothione reductase.

With `c1ccc2[nH]cnc2c1` [BENZIMIDAZOLE], in the assay with Trypanosoma cruzi [6], the EC50 stood at 12.4 mg/L (≈ 105 µM).

For `COc1ccc2nc3cc(Cl)ccc3c(NCCCCNS(=O)(=O)c3ccc4ccccc4c3)c2c1`, the EC50 in the assay on Trypanosoma cruzi [1] is more than 30 mg/L; in the assay with Trypanosoma brucei, 0.12 mg/L (≈ 0.231 µM); in the assay with Plasmodium falciparum [3], 0.033 mg/L (≈ 0.0635 µM); with KB, 0.4 mg/L (≈ 0.769 µM); with Leishmania donovani, 3.3 mg/L (≈ 6.35 µM). The Selectivity in assay [4] is 2.8. Besides, the half-maximal inhibitory concentration (IC50) turned out to be 13.9 µM in assay [5] and 5 µM against Trypanothione reductase.

As to `N=C(N)c1ccc(OCCCCCOc2ccc(C(=N)N)cc2)cc1` [PENTAMIDINE], the EC50 with Trypanosoma brucei was 0.0002 mg/L (≈ 0.000587 µM).

As for `COc1ccc2nc3cc(Cl)ccc3c(NCCNS(=O)(=O)c3ccc4ccccc4c3)c2c1`, the EC50 was more than 30 mg/L with Trypanosoma cruzi [1]; 0.47 mg/L (≈ 0.955 µM) with Trypanosoma brucei; 0.025 mg/L (≈ 0.0508 µM) with Plasmodium falciparum [3]; 2.7 mg/L (≈ 5.49 µM) in the assay on KB; 5.8 mg/L (≈ 11.8 µM) in the assay on Leishmania donovani. For the same compound, the Selectivity in assay [4] amounted to 1.7. Besides, the figures for the half-maximal inhibitory concentration (IC50) (in assay [5]; against Trypanothione reductase) were 9.9 µM and 5.9 µM, respectively.

On to `COc1cc([C@@H]2c3cc4c(cc3[C@H](O)[C@H]3COC(=O)[C@H]23)OCO4)cc(OC)c1OC` [PODOFILOX], for which, in the assay with KB, the EC50 is 0.008 mg/L (≈ 0.0193 µM).

On to `COc1ccc2nc3cc(Cl)ccc3c(NCCCNS(=O)(=O)c3ccc4ccccc4c3)c2c1`, for which the EC50 in the assay with Trypanosoma cruzi [1] amounted to 23.9 mg/L (≈ 47.2 µM); in the assay with Trypanosoma brucei, 0.078 mg/L (≈ 0.154 µM); with Plasmodium falciparum [3], 0.01 mg/L (≈ 0.0198 µM); in the assay on KB it was 0.4 mg/L (≈ 0.79 µM); with Leishmania donovani it was 1.9 mg/L (≈ 3.75 µM). Also, in assay [4], the Selectivity came out at 8.2. Also, the IC50 in assay [5] stood at 27.2 µM; against Trypanothione reductase it was 3.3 µM.

In the case of `COc1ccc2nc3cc(Cl)ccc3c(NCCCCNC(=O)NCc3ccccc3)c2c1`, the EC50 in the assay with Trypanosoma cruzi [1] was less than 1 mg/L; in the assay with Trypanosoma brucei, 0.043 mg/L (≈ 0.0929 µM); in the assay with Plasmodium falciparum [3] it was 0.0013 mg/L (≈ 0.00281 µM); in the assay on KB it was 0.8 mg/L (≈ 1.73 µM); with Leishmania donovani, 1.9 mg/L (≈ 4.1 µM). In addition, in assay [4], the Selectivity was 3.6. In addition, the IC50 in assay [5] is 55.8 µM; at Trypanothione reductase, 15.5 µM.
